Experimental data reported in the EternaBench riboswitch data.

Tested on: MS2 coat protein
Assay: apparent Kd, MS2 coat protein; higher = weaker binding; RNA-MaP array; FMN 200 µM where present
Method in brief: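 Green signal was scaled to red-channel RNA signal and control-cluster median Fmax, and the apparent Kd was taken as the median of filtered per-cluster binding-curve fits. The binding series used SNAP-549-labelled MS2 coat protein from 0.7 or 1.5 nM, doubling to 3 µM, on designs transcribed by stalled E. coli RNA polymerase on Illumina sequencing-chip clusters. Each series ran without and then with constant ligand in 100 mM Tris-HCl pH 7.5, 80 mM KCl, 4 mM MgCl2, BSA, DTT, yeast tRNA and Tween-20.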

[1] = designed as: ON switch for flavin mononucleotide, no ligand
[2] = ligand present: flavin mononucleotide, designed as: ON switch for flavin mononucleotide
[3] = designed as: OFF switch for flavin mononucleotide, no ligand
[4] = ligand present: flavin mononucleotide, designed as: OFF switch for flavin mononucleotide

Row | Sequence | apparent Kd [1] | apparent Kd [2] | apparent Kd [3] | apparent Kd [4]
1 | UUACCUCAUAUGGUUACAUGAGGAUCACCCAUGUGAAUAGCACAGGAUAUCACGAGGGCCACGUGUGAGAAGGGUGAUGUGAGG | 438 nM | 167 nM |  | 
2 | ACAAAGAGCCAAGGAUAUACGUCGUCGAGCCCUCCCGUAGUGGCCAGCACAUGAGGAUCACCCAUGUAGAAGGUGGCUGUAGUC |  |  | 20.1 nM | 38.5 nM
3 | GUCAGCUCGUGAGGAUAUACAUGUGCUGGAGACAGCACUAUUGAGUUCACAUGAGGAUCACCCAUGUAGAAGGCACGAGCUGAU |  |  | 15.5 nM | 27.4 nM
4 | UUUAAUCGAAACAUGAGGAUCACCCAUGUGUUGUAAUUAACAUAGGAUAUUUGUAUGCUUUUGUAAGAGAAGGAUGAUAAUACU | 21.2 nM | 16.1 nM |  | 
5 | UUACCUCAUGAGAAGGCGAUCAUGAAACAUGAUCGAGGAUAUCAUGUAAACAUGAGGAUCACCCAUGUAUGGGUAUUAUGGUAA | 166 nM | 44.1 nM |  | 
6 | GUCGGAAACGACAAAAGUAGCAUACGAGAAGGCUGAUCCACGACAUGAGGAUCACCCAUGUAUUUAGAGGAUAUUGGAUGCUAC | 134 nM | 21.6 nM |  | 
7 | AUAAAUAUAGCGAUAUGAUCGAGAGAUCAUGUCGCUAAAGUUAGAAGGACAUGAGGAUCACCCAUGUAGGAUAUGGGAGUAUGA | 170 nM | 62.8 nM |  | 
8 | CACCGUAACAGAGGAUAUCAAACAUGAGGAUCACCCAUGUAAUAAAUGAGAAUUUCGAAUGUACCUGAGAAGGCUGAAACCGGC |  |  | 35.6 nM | 41.1 nM
9 | AAAUGAUGAGGAUAUACAUGAGGAUCACCCAUGUGUAAAAAUAAAUACACAAAAGAAAGUAGAAGGCAUCAAAA |  |  | 31.6 nM | 124 nM
10 | GUGCGAGCCACAGGAUAUCUACAGAUUUAUUGUAGAGAAGGGUGACCUCGUGCACCACAUGAGGAUCACCCAUGUAACUAGGCG | 30 nM | 48.2 nM |  | 
11 | ACUGACAUGAGGAUCACCCAUGUCUUGAAUAGGUCAAAUUCACAGGAUAUGCACUUGGACAGGGUGCAGAAGGGUGAUGCAAUG | 57 nM | 12.2 nM |  | 
12 | UGGUACAUGGGAGGAUAUCCUCAUGAGACAUGAGGAUCACCCAUGUAUUAUAAGCCGAAAGGCAAGGAGAAGGCCCAUGUACCU | 90.2 nM | 19.5 nM |  | 
13 | UGCGUUAAGCCCUUAAGUCGUCAACAUGAGGAUCACCCAUGUAGAAGGCAGCGGACGCGGCCGGCUGAGGAUAUACAUGUAGGU |  |  | 13.3 nM | 16.8 nM
14 | AUUAUGACCGAGUUAUAGUUCCUAACAUGAGGAUCACCCAUGUAGGAUAUCAGCACGAUAAGUGCUGAGAAGGACAUCUCGGUC |  |  | 13.3 nM | 13.9 nM
15 | AUAGGGACCUCGCAAUGUUUACAUGAGGAUCACCCAUGUAAGAGAAGGGUCCAGUCAUCUCCUGGAUAGGAUAUCUUACCGUUA |  |  | 5.21 nM | 6.44 nM
16 | ACAUGAGGAUCACCCAUGUAUAGAUUUGAAUGUUAAGUUACGUAGGAUAUCGUGUUUAGUAUGAUCGAGAAGGACGAUCUGAUA | 25.8 nM | 20.8 nM |  | 
17 | CAAAAGGAAGGAUAUGCAUCGGGAGGUGCUCAGCAUCAAAUACAUGAGGAUCACCCAUGUAGAAGGUCUGAAAA |  |  | 32.1 nM | 85.7 nM
18 | AGCCAGGACGGGUGCCUGAGCGGGAGAAGGUACGAGGGAUCGUCUGGACAUGAGGAUCACCCAUGUAAGGAUAUCCCGCCUAUU |  |  | 8.78 nM | 18.1 nM
19 | AAGAAGUCAGGAUAUGCUGCUCGUCACUUGCGUGAUGAGUAGCAGAAGGGACAUGAGGAUCACCCAUGUGGAAG |  |  | 111 nM | 240 nM
20 | CUCUUGUUAGGAUAUCAAACUGGCAGCGGAGCUGGCAGAAGUGAGAAGGGACAUGAGGAUCACCCAUGUAAGAA |  |  | 69.2 nM | 228 nM
21 | GGUGUGAGGCAGGAUAUGCUAUAUGUAAGUAAUGCAGAAGGGUCUACAUGAGGAUCACCCAUGUGUGCGGUAGA |  |  | 105 nM | 311 nM
22 | GUGGUCAGACAUGAGGAUCACCCAUGUGGAAUAAAUAACAGACAGGAUAUGUAAUAUAGGAUAUAACAGAAGGGUCGAUUGGUG | 89 nM | 77.9 nM |  | 
23 | UCGAGUCAUGAGAAGGGUUGAUGUUACAUGAGGAUCACCCAUGUCAUGGGCAGGAUAUCAUUGACACGACUGUACCUCUCUUAC | 254 nM | 112 nM |  | 
